Results as given in ChEMBL document CHEMBL3259520, “Structure-activity relationships studies of quinoxalinone derivatives as aldose reductase inhibitors” (Eur J Med Chem, 2014).

How the values were obtained:
[1] = target: Aldo-keto reductase family 1 member B1 (Rattus norvegicus) (UniProt P07943); experiment: Inhibition of Wistar rat eye lens aldose reductase-2 using D-L glyceraldehyde as substrate assessed as oxidation of NADPH at 10 uM preincubated for 10 mins followed by substrate addition measured for 4 mins by spectrophotometric analysis relative to control
In short: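 ALR2 was taken from Wistar rat lens homogenate. It was fractionated with ammonium sulfate (40% and 50% supernatants, then a 75% cut), dissolved in 0.05 M NaCl, dialyzed and stored at −20 °C. The 1 mL assay ran at 30 °C with 0.10 mM NADPH solution, 0.1 M sodium phosphate pH 6.2 and D,L-glyceraldehyde substrate. Compounds were in DMSO diluted with water, 10^-5 M final, with a substrate-free blank rate subtracted.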

[2] = target: Aldo-keto reductase family 1 member B1 (Rattus norvegicus, UniProt P07943); experiment: Inhibition of Wistar rat eye lens aldose reductase-2 using D-L glyceraldehyde as substrate assessed as oxidation of NADPH preincubated for 10 mins followed by substrate addition measured for 4 mins by spectrophotometric analysis
[3] = tested on: Aldehyde reductase AKR1A1 (Rattus norvegicus); experiment: Inhibition of Wistar rat kidney aldehyde reductase-1 using D-glucuronate as substrate assessed as oxidation of NADPH at 10 uM preincubated for 10 mins followed by substrate addition measured for 4 mins by spectrophotometric analysis relative to control

inhibition [1]	IC50 [2]	inhibition [3]	Structure (SMILES)
36.2%			CC(C)(C)NC(=O)/C=C/c1nc2ccccc2n(Cc2ccc([N+](=O)[O-])cc2)c1=O
	1430 nM	47%	O=C(O)Cn1c(=O)c(/C=C/c2ccc(F)cc2)nc2ccccc21
	143 nM	22%	O=C(O)Cn1c(=O)c(CCc2ccccc2)nc2ccccc21
	1140 nM	40%	O=C(O)Cn1c(=O)c(CCc2ccc(F)cc2)nc2ccccc21
	820 nM	32%	O=C(O)Cn1c(=O)c(/C=C/c2ccccc2)nc2ccccc21
24%			O=c1c(/C=C/c2ccc(F)cc2)nc2ccccc2n1Cc1ccc([N+](=O)[O-])cc1
	1860 nM	25%	CC(C)(C)NC(=O)/C=C/c1nc2ccccc2n(CC(=O)O)c1=O
	660 nM	25%	O=C(O)Cn1c(=O)c(/C=C/c2ccc(F)cc2)nc2cc(Cl)ccc21
	362 nM	25%	O=C(O)Cn1c(=O)c(/C=C/c2ccc(F)cc2)nc2cc([N+](=O)[O-])ccc21
30%			O=c1c(/C=C/c2ccccc2)nc2ccccc2n1Cc1ccc([N+](=O)[O-])cc1
	3880 nM	35%	O=C(O)Cn1c(=O)c(/C=C/c2ccccc2)nc2ccc(Cl)cc21

Further lines, the compound ahead of its results:

Structure (SMILES)	inhibition [1]	IC50 [2]	inhibition [3]
COc1ccc(N2CCN(c3nc4ccccc4n(Cc4ccc([N+](=O)[O-])cc4)c3=O)CC2)cc1	26%		
O=C(O)Cn1c(=O)c(Nc2ccc(F)cc2F)nc2cc([N+](=O)[O-])ccc21		283 nM	41%
O=c1c(N2CCN(CCN3CCOCC3)CC2)nc2ccccc2n1Cc1ccc([N+](=O)[O-])cc1	23%		
O=c1c(N2CCN(c3cnccn3)CC2)nc2ccccc2n1Cc1ccc([N+](=O)[O-])cc1	24%		
O=c1c(-c2csc3ccccc23)nc2ccccc2n1Cc1ccc([N+](=O)[O-])cc1	32%		
COc1ccc(N2CCN(c3nc4ccccc4n(CC(=O)O)c3=O)CC2)cc1		7530 nM	48%
O=c1c(N2CCN(c3cccc(C(F)(F)F)c3)CC2)nc2ccccc2n1Cc1ccc([N+](=O)[O-])cc1	42.9%		
